Screening data from PubChem BioAssay.
The list is not random: actives were taken first. Their share in the collection is about 1.8%.
STAT3 inh-1: reduces IL-6 driven STAT3 reporter signal; U3A cells, IL-6 STAT3-luciferase reporter, luminescence; host cell line lacks STAT1; 190,000 tested, 0.89% active; inhibition, % at 5.5 µM;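 active = inhibition above the mean inhibition across all screened compounds plus 3 SD, cut at about 44% in these data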;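 also: 0% = DMSO only wells and 100% = 100 µM nifuroxazide control wells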
STAT1 inh: inhibitors of IFN-gamma induced STAT1 signaling | inhibition, % at 5.5 µM | AID 920 | NIH 3T3 STAT1-luciferase reporter, luminescence | 200,000 tested, 0.35% active;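 active = inhibition above a set limit, the mean inhibition across all tested compounds plus 3 SD, cut at about 34% in these data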;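 also: 0% = IFN-gamma with DMSO and 100% = IFN-gamma with 300 µM nifuroxazide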
STAT3 act: increases IL-6 driven STAT3 reporter signal. U3A cells, IL-6 STAT3-luciferase reporter, luminescence; 100% = signal with IL-6 EC80 alone. activation (% of control), % at 5.6 µM. 190,000 tested, 0.91% active. AID 871;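 active = activation above the screen-wide mean of compound activation plus 3 SD, cut at about 130% in these data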;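 also: 0% = background luminescence of wells with medium and substrate only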
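System – human U3A cells carrying STAT3-luciferase construct · Probe or stimulus – Interleukin-6, 33 ng/mL · Schedule – compound 1 h, then IL-6 6 h at 37 °C · Signal – luminescence from STAT3-driven luciferase reporter · Evaluation – percent of IL-6-only median luminescence · Benchmarks – IL-6-only high control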
PERK inh: human PERK inhibition, primary cell-based screen; 220,000 tested, 0.17% active; CHO PERK-DD fusion, SEAP luminescence translation reporter; AID 1416; Q9NZJ5; inhibition, % at 5.6 µM;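 active = inhibition above the mean inhibition of all tested compounds plus 3 SD, set separately per screening campaign, cut at about 2.9% in these data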;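 also: PERK kinase domain activated by AP20187 dimerizer at 100 nM; 0% = DMSO with dimerizer and 100% = rapamycin at 8.4 µM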
Target sequence (Q9NZJ5 whole entry, looked up, the tested form may be a part): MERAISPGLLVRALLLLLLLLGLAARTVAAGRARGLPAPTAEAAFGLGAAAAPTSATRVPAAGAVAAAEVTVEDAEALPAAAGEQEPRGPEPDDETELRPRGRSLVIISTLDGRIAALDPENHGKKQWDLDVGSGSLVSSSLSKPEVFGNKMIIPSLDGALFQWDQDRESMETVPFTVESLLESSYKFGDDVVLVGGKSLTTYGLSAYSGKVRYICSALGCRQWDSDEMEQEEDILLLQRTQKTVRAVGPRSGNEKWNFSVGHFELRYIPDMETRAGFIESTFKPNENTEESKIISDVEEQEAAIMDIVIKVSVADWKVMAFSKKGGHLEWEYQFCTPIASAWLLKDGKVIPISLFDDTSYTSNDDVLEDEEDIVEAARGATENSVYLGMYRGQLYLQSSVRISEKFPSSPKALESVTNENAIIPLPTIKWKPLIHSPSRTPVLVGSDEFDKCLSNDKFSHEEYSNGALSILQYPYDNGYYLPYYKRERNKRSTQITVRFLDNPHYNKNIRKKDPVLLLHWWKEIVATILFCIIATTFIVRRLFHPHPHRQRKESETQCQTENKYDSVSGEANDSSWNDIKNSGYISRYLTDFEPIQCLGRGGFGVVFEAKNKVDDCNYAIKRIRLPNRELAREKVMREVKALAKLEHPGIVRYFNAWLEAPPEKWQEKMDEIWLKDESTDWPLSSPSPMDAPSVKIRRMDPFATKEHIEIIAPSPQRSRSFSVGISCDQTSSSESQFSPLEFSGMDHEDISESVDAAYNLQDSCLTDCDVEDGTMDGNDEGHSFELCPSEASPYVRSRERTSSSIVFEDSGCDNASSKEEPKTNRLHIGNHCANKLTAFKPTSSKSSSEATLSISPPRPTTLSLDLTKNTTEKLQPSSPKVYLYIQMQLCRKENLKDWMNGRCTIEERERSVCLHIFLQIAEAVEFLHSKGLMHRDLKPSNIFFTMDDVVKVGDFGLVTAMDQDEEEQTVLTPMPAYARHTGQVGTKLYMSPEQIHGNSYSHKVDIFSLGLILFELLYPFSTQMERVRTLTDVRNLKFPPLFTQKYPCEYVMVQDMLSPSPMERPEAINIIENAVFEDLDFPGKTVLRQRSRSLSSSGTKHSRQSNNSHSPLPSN
STAT3 inh-2: STAT3 inhibition, confirmation assay. U3A cells, IL-6 STAT3 luciferase reporter, luminescence; cell line lacks STAT1. AID 1265. shares compounds with STAT3 inh-1. 1,200 tested, 45% active. inhibition, % at 5.7 µM;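 active = inhibition above the hit cutoff computed for the primary STAT3 screen, cut at about 44% in these data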;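 also: 0% = IL-6 plus DMSO and 100% = IL-6 plus nifuroxazide control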
NFkB inh 2: inhibits NF-kappaB, counter-screen to STAT3 inhibitors; shares compounds with STAT3 inh-1; HEK293T NF-kB luciferase reporter, TNF-alpha induced; inhibition, % at 5.7 µM; 1,200 tested, 36% active; AID 1308;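 active = inhibition above the mean of solvent-only control wells plus 3 SD, cutoff set per campaign, cut at about 13% in these data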;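 also: 0% = TNF-alpha with DMSO and 100% = TNF-alpha with MG high control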
STAT1 inh 2: counter-screen for STAT3 inhibitors: STAT1 inhibition; shares compounds with STAT3 inh-1; NIH 3T3 STAT1-luciferase reporter, IFN-gamma induced, luminescence; inhibition, % at 5.7 µM; 1,200 tested, 27% active;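 active = inhibition above the mean plus 3 SD of solvent-only control wells, limit set per screening run, cut at about 16% in these data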;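 also: 0% = DMSO with IFN-gamma and 100% = nifuroxazide control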
Starred values were filed as active, the others as inactive; x = no result given.

SMILES	STAT3 inh-1	STAT1 inh	STAT3 act	PERK inh	STAT3 inh-2	NFkB inh 2	STAT1 inh 2
CCOC(=O)c1cccc(NC(=O)CSc2nc3cccnc3n2C)c1	59*	14	55	-1	43	3	7
CC(C)OCCCNCC(O)c1ccccc1 (stereo not given)	5	-2	96	1	x	x	x
C/C(=N/NC(=O)C(O)(c1ccccc1)c1ccccc1)c1ccc([N+](=O)[O-])o1	1	21	101	0	x	x	x
C/C(=N/NC(=O)c1ccccn1)c1ccco1	44*	-9	66	1	11	-16	-43
Fc1ccc(-c2nc(-c3cccs3)no2)cc1	x	x	x	1	x	x	x
COC(=O)c1cnn(-c2ccccc2)c1-n1cccc1C=O	4	-1	99	1	x	x	x
Cc1cccc(NC(=O)c2ccc3c(Cl)c4c(nc3c2)CCCC4)n1	64*	-52	51	0	25	-7	-112
Cc1c(C(=O)Nc2ccccc2)csc1-c1ccccc1	55*	-37	54	1	33	-22	-111
O=C(O)CC/C(=C\c1ccccc1[N+](=O)[O-])c1nc2ccccc2s1	-8	-3	107	2	x	x	x
C=CCn1c(C)cc(C2=NNC(=NC(C)(C)C)SC2)c1C	58*	-9	52	-1	45*	28*	-13
O=C(CSc1nc2ccccc2c(=O)n1CCCO)NCc1ccccc1	7	4	100	0	x	x	x
COc1ccc(/C=C\c2nc(=O)c3ccccc3o2)cc1	62*	-1	49	0	-9	-7	-3
CN1/C(=C\C(=O)C[n+]2ccc(C(=O)c3ccccc3)cc2)C(C)(C)c2ccccc21	56*	-2	57	1	61*	-11	-1
Cn1c(=O)c(C(=O)c2ccccc2)nc2ccccc21	-7	-3	111	1	x	x	x
O=C(c1ccc2c(=O)n(-c3ccccc3)c(=S)[nH]c2c1)N1CCCCC1	47*	26	63	0	51*	14*	25*
CN1CCN(C(=O)c2cc3sc4ccccc4c3s2)CC1	x	x	x	1	x	x	x
Cc1ccc(S(=O)(=O)CC2CSc3nc4ccccc4n32)cc1 (stereo not given)	88*	34	32	-1	84*	34*	32*
COCCn1c(C)cc(C(=O)CSc2n[nH]c(N)n2)c1C	1	-7	101	1	x	x	x
Nc1ncnc2c1nc(SCCO)n2Cc1ccccc1	-6	6	106	1	x	x	x
Cc1csc(NC(=O)c2cc3c(s2)CCC3)n1	70*	-19	46	0	38	-27	-107
Cn1c(COc2ccccc2)nnc1SCCSc1nnc(COc2ccccc2)n1C	4	16	103	-1	x	x	x
N/C(=N\OC(=O)c1ccc(Cl)cc1)c1ccccn1	87*	4	31	1	12	-30	-96
Cc1ccc(/C=C/c2nc3ccccc3[nH]2)o1	54*	10	59	0	-16	-15	-34
CC(C)c1ccc(C2NC(=O)NC3=C2CCc2ccccc23)cc1 (stereo not given)	15	4	91	0	x	x	x
CC(=C/C(=O)O)/C(=C\c1ccc(Br)o1)C(=O)O	x	x	x	1	x	x	x
SMILES	STAT3 inh-1	STAT1 inh	STAT3 act	PERK inh	STAT3 inh-2	NFkB inh 2	STAT1 inh 2
CC(C)c1ccc(OCc2nc(-c3ccccn3)no2)c(Br)c1	17	-41	93	1	x	x	x
O=C(c1ccc(S(=O)(=O)NCC2CCCO2)cc1)N1CCc2ccccc21 (stereo not given)	42	17	66	-1	x	x	x
CCc1ccc(OCc2nc(-c3ccccn3)no2)c(Br)c1	56*	0	57	0	19	-8	-108
O=C(NNC(=O)c1sccc1-n1cccc1)c1cccs1	10	5	95	2	x	x	x
Cc1ccc(N2C(=O)C3C(c4ccccc4)N4CCCN4C3(C)C2=O)cc1 (stereo not given)	3	-1	100	1	x	x	x
O=C(c1cc2ccccc2s1)N1CCOCC1	x	x	x	2	x	x	x
Cc1nc2ccccn2c1C(=O)NC1CCCc2ccccc21 (stereo not given)	53*	21	58	-1	37	-1	12
Cc1ccc(CSc2nc3ncccc3[nH]2)cc1	48*	-8	61	0	9	-15	-34
Cc1ccc(O)c(NC(=S)NC(=O)C(C)C)c1	x	x	x	0	x	x	x
CCOC(=O)c1sc(NC(=O)c2cc3c(s2)CCC(C)C3)nc1C (stereo not given)	56*	2	54	0	-7	-9	-43
CCc1ccc2nc(NC(=O)Cn3cnc4ccccc4c3=O)sc2c1	-2	-13	104	0	x	x	x
Cc1ccc(S(=O)(=O)C(C#N)c2nc3ccccc3nc2N2CCN(C)CC2)cc1C (stereo not given)	50*	-6	60	0	39	10	-9
CCOC(=O)N1N=C(c2ccc(OC)cc2)CC1(O)C(F)(F)F (stereo not given)	13	-19	90	0	x	x	x
CCOc1ccc(C2OC(=O)Cc3cc(OC)c(OC)cc32)cc1 (stereo not given)	7	2	98	2	x	x	x
COc1cccc(-n2c(C)nc3c(cnn3-c3ccc(Cl)cc3)c2=O)c1	55*	12	56	1	41	6	16*
O=C(Nc1ccccn1)c1ccc2c(c1)OCCO2	51*	-12	60	1	21	-21	-50
C=CCNc1nc(-c2sc(NC(C)=O)nc2C)cs1	-3	-32	103	0	x	x	x
O=C(O)c1ccc2nc(-c3ccccc3)sc2c1	79*	36*	36	2	46*	18*	-30
O=C(c1ccco1)N1CCN(C(=O)c2cc(-c3ccccc3)nc3ccccc23)CC1	-8	-5	111	-1	x	x	x
Cc1csc2c(N(C)CCO)ncnc12	x	x	x	-2	x	x	x
CC(=O)Nc1ccc(N/C=C/C(=O)c2ccco2)cc1	4	-45	96	1	x	x	x
O=C(Nc1ccc(N2CCOCC2)nc1)c1ccc(C(F)(F)F)cc1	61*	-2	51	0	59*	4	-2
COc1ccc(/C=N/NC(=S)Nc2cccc(C(=O)O)c2)cc1	78*	29	36	1	52*	6	-5
CCN(CC)c1ccc(/C=C(\C#N)c2ccccn2)cc1	74*	11	40	0	45*	29*	-43
O=C(Nc1nc2c(s1)CCCC2)c1nn(Cc2ccccc2)c(=O)c2ccccc12	7	-5	95	0	x	x	x
